Activity calls are given as the source filed them. The calls are words filed in the database; no cut-off is given here.
tested on: not listed separately; test: Antioxidant activity assessed as radical scavenging activity in FMLP-stimulated human PMNC by chemiluminescence assay; type: functional
In short: (§1)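 Human PMNs in HBSS (5 × 10⁶ cells/ml) preincubated 30 min at 37 °C with luminol (0.2 mM, as added) and test solution (ethanol stock diluted in HBSS). Stimulated with FMLP (0.5 μM, as added). Luminol-enhanced chemiluminescence recorded in cpm for 15 min at 37 °C. Area under the curve expressed as % of compound-free control; five measurements per concentration, averaged. Quercetin served as positive control.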

Row | Structure (SMILES) | IC50 [nM]
1 | O=c1c(O)c(-c2ccc(O)c(O)c2)oc2cc(O)cc(O)c12 [QUERCETIN] | 500
2 | C[C@@H]1O[C@@H](O[C@H]2[C@H](Oc3c(-c4ccc(O)c(O)c4)oc4cc(O[C@@H]5O[C@H](CO)[C@@H](O)[C@H](O)[C@H]5O)cc(O)c4c3=O)OC[C@H](O)[C@@H]2O)[C@H](O)[C@H](O)[C@H]1O [CALABRICOSIDE A] | 250
3 | C[C@@H]1O[C@@H](O[C@H]2[C@H](Oc3c(-c4ccc(O)c(O)c4)oc4cc(O[C@@H]5O[C@H](CO)[C@@H](O)[C@H](O)[C@H]5O)cc(O)c4c3=O)OC[C@H](O)[C@@H]2O)[C@H](O)[C@H](O)[C@H]1OC(=O)/C=C/c1ccc(O)c(O)c1 [CALABRICOSIDE B] | 300

species: Homo sapiens; test: Antioxidant activity assessed as radical scavenging activity in FMLP-stimulated human PMNC up to 30 uM by chemiluminescence assay; type: functional; in short: as §1

Row | Structure (SMILES) | Activity
4 | COc1cc(C[C@H]2CO[C@@H](c3ccc(O[C@@H]4O[C@H](CO)[C@@H](O)[C@H](O)[C@H]4O)c(OC)c3)[C@H]2CO)ccc1O[C@@H]1O[C@H](CO)[C@@H](O)[C@H](O)[C@H]1O | inactive
5 | CC(=O)OCC1=C[C@H](O)[C@@H]2C(C(=O)O)=CO[C@@H](O[C@H]3O[C@@H](CO)[C@H](O)[C@@H](O)[C@@H]3O)[C@H]12 | inactive
6 | CSC(=O)OCC1=C[C@@H]2OC(=O)C3=CO[C@@H](O[C@@H]4O[C@H](CO)[C@@H](O)[C@H](O)[C@H]4O)[C@H]1[C@@H]32 | inactive
7 | CC(=O)OCC1=C[C@@H]2OC(=O)C3=CO[C@@H](O[C@@H]4O[C@H](CO)[C@@H](O)[C@H](O)[C@H]4O)[C@H]1[C@@H]32 | inactive
8 | O=C(O)C1=CO[C@@H](O[C@@H]2O[C@H](CO)[C@@H](O)[C@H](O)[C@H]2O)[C@@H]2C(CO)=CC[C@H]12 | inactive
9 | COc1cc([C@H]2OC[C@H]3[C@@H]2CO[C@@H]3c2cc(OC)c(O[C@@H]3O[C@H](CO)[C@@H](O)[C@H](O)[C@H]3O)c(OC)c2)cc(OC)c1O[C@@H]1O[C@H](CO)[C@@H](O)[C@H](O)[C@H]1O | inactive
10 | O=C1O[C@H]2C=C(CO)[C@H]3[C@H](O[C@@H]4O[C@H](CO)[C@@H](O)[C@H](O)[C@H]4O)OC=C1[C@H]32 | inactive
11 | CSC(=O)OCC1=C[C@H](O)[C@H]2C(C(=O)O)=CO[C@@H](O[C@@H]3O[C@@H](CO)[C@@H](O)[C@@H](O)[C@H]3O)[C@H]12 | inactive
12 | O=C(O)C1=CO[C@@H](O[C@@H]2O[C@H](CO)[C@@H](O)[C@H](O)[C@H]2O)[C@@H]2C(CO)=C[C@@H](O)[C@H]12 | inactive

From ChEMBL document CHEMBL1155733, “Flavonoid, iridoid, and lignan glycosides from Putoria calabrica” (J Nat Prod, 2001)
